According to ChEMBL document CHEMBL1154566, “Quadranosides I-V, new triterpene glucosides from the seeds of Combretum quadrangulare” (2000):
Active and inactive are the calls of the source. No cut-off for these calls is given here.

Tests used:
Format in all cases: functional
Hepatocyte [1] = assay: Hepatoprotective activity against mouse hepatocytes assessed as inhibition of D-galactosamine/TNFalpha-induced cell death at 100 uM after 18 hrs by MTT assay
In short: (§1)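 Primary cultured mouse hepatocytes in Williams' E medium with 10% calf serum, penicillin G, streptomycin, 100 µM dexamethasone and 50 ng/mL insulin, seeded at 10^5 cells/well and preincubated 2 h. The medium was then replaced with fresh medium holding 0.5 mM D-GalN plus test sample.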

Hepatocyte [2] = assay: Hepatoprotective activity against mouse hepatocytes assessed as inhibition of D-galactosamine/TNFalpha-induced cell death at 50 uM after 18 hrs by MTT assay; in short: as §1
Hepatocyte [3] = assay: Hepatoprotective activity against mouse hepatocytes assessed as inhibition of D-galactosamine/TNFalpha-induced cell death at 200 uM after 18 hrs by MTT assay; in short: as §1
Hepatocyte [4] = assay: Hepatoprotective activity against mouse hepatocytes assessed as inhibition of D-galactosamine/TNFalpha-induced cell death at 25 uM after 18 hrs by MTT assay; in short: as §1

CC1=C(C)[C@H]2C3=CC[C@@H]4[C@@]5(C)C[C@@H](O)[C@H](O)[C@@](C)(CO)[C@@H]5CC[C@@]4(C)[C@]3(C)CC[C@@]2(C(=O)O[C@@H]2O[C@H](CO)[C@@H](O)[C@H](O)[C@H]2O)CC1
inhibition at 100 µM (Hepatocyte [1]): 25% | inhibition at 50 µM (Hepatocyte [2]): 8.3% | inhibition at 200 µM (Hepatocyte [3]): 15%

C[C@H]1[C@H](C)CC[C@]2(C(=O)O[C@@H]3O[C@H](CO)[C@@H](O)[C@H](O)[C@H]3O)CC[C@]3(C)C(=CC[C@@H]4[C@@]5(C)C[C@@H](O)[C@H](O)[C@@](C)(CO)[C@@H]5CC[C@]43C)[C@H]12
Activity (Hepatocyte [1]): inactive | Activity (Hepatocyte [2]): inactive | Activity (Hepatocyte [3]): inactive | Activity (Hepatocyte [4]): inactive

Oc1cc(O)c2c(c1)O[C@H](c1ccc(O)c(O)c1)[C@H](O)C2 [(-)-EPICATECHIN]
inhibition at 100 µM (Hepatocyte [1]): 58.1% | inhibition at 50 µM (Hepatocyte [2]): 38% | inhibition at 200 µM (Hepatocyte [3]): 98.9%

CC1(C)CC[C@]2(C(=O)O)CC[C@]3(C)C(=CC[C@@H]4[C@@]5(C)C[C@@H](O)[C@H](O)[C@@](C)(CO)[C@@H]5CC[C@]43C)[C@@H]2[C@@H]1O [ARJUNGENIN]
inhibition at 100 µM (Hepatocyte [1]): 37% | inhibition at 50 µM (Hepatocyte [2]): 31.8% | inhibition at 200 µM (Hepatocyte [3]): 46.2%

CC1(C)CC[C@]2(C(=O)O[C@@H]3O[C@H](CO)[C@@H](O)[C@H](O)[C@H]3O)CC[C@]3(C)C(=CC[C@@H]4[C@@]5(C)C[C@@H](O)[C@H](O)[C@@](C)(CO)[C@@H]5CC[C@]43C)[C@@H]2[C@@H]1O [ARJUNGLUCOSIDE I]
inhibition at 100 µM (Hepatocyte [1]): 31.5% | inhibition at 50 µM (Hepatocyte [2]): 10.1% | inhibition at 200 µM (Hepatocyte [3]): 32.7%

Oc1cc(O)c2c(c1)O[C@H](c1cc(O)c(O)c(O)c1)[C@@H](O)C2 [GALLOCATECHIN]
inhibition at 100 µM (Hepatocyte [1]): 30.3% | inhibition at 50 µM (Hepatocyte [2]): 19.7% | inhibition at 200 µM (Hepatocyte [3]): 33.5%

C[C@@]1(CO)CC[C@]2(C(=O)O[C@@H]3O[C@H](CO)[C@@H](O)[C@H](O)[C@H]3O)CC[C@]3(C)C(=CC[C@@H]4[C@@]5(C)C[C@@H](O)[C@H](O)[C@@](C)(CO)[C@@H]5CC[C@]43C)[C@@H]2C1 [QUADRANOSIDE III]
inhibition at 100 µM (Hepatocyte [1]): 17.8% | inhibition at 50 µM (Hepatocyte [2]): 8% | inhibition at 200 µM (Hepatocyte [3]): 35.5% | inhibition at 25 µM (Hepatocyte [4]): 15.1%

C=C(C)[C@@H]1CC[C@]2(C(=O)O[C@@H]3O[C@H](CO)[C@@H](O)[C@H](O)[C@H]3O)CC[C@]3(C)[C@H](CC[C@@H]4[C@@]5(C)C[C@@H](O)[C@H](O)[C@@](C)(CO)[C@@H]5[C@H](O)C[C@]43C)[C@@H]12 [QUADRANOSIDE II]
inhibition at 100 µM (Hepatocyte [1]): 46.1% | inhibition at 50 µM (Hepatocyte [2]): 40.9% | inhibition at 200 µM (Hepatocyte [3]): 83.6% | inhibition at 25 µM (Hepatocyte [4]): 32%

C=C(C)[C@@H]1CC[C@]2(C(=O)O[C@@H]3O[C@H](CO)[C@@H](O)[C@H](O)[C@H]3O)CC[C@]3(C)[C@H](CC[C@@H]4[C@@]5(C)C[C@@H](O)[C@H](O)C(C)(C)[C@@H]5[C@H](O)C[C@]43C)[C@@H]12 [QUADRANOSIDE I]
inhibition at 100 µM (Hepatocyte [1]): 29.7% | inhibition at 50 µM (Hepatocyte [2]): 37.6% | inhibition at 200 µM (Hepatocyte [3]): 71.2% | inhibition at 25 µM (Hepatocyte [4]): 6.3%

CC1=C2C3=CC[C@@H]4[C@@]5(C)C[C@@H](O)[C@H](O)[C@@](C)(CO)[C@@H]5[C@H](O)C[C@@]4(C)[C@]3(C)CC[C@@]2(C(=O)O[C@@H]2O[C@H](CO)[C@@H](O)[C@H](O)[C@H]2O)CC[C@H]1C [QUADRANOSIDE V]
inhibition at 100 µM (Hepatocyte [1]): 77.7% | inhibition at 50 µM (Hepatocyte [2]): 67.5% | inhibition at 200 µM (Hepatocyte [3]): 80.1% | inhibition at 25 µM (Hepatocyte [4]): 59.3%

COc1cc(C2Oc3cc([C@H]4Oc5cc(O)cc(O)c5C(=O)[C@@H]4O)ccc3OC2CO)ccc1O (some centres undefined) [SILIBININ]
inhibition at 100 µM (Hepatocyte [1]): 96.5% | inhibition at 50 µM (Hepatocyte [2]): 61.2% | inhibition at 200 µM (Hepatocyte [3]): 70.8% | inhibition at 25 µM (Hepatocyte [4]): 38.1%
